# Measurements reported in ChEMBL document CHEMBL1157526, “Development of novel beta-amyloid probes based on 3,5-diphenyl-1,2,4-oxadiazole” (Bioorg Med Chem, 2008).
# Tested on: Kidney
# Test: Biodistribution in ddY mouse kidney at 0.5 uCi, iv after 60 mins
# Type: ADME, organism-based
# Settings: in vivo, 1 h
# Outline: (§1)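 Normal male-unspecified ddY mice (5-week-old, 22–25 g) given radioiodinated ligand by tail-vein injection, killed at set times post-injection. Organs removed and weighed, radioactivity counted in a gamma counter. Expressed as % injected dose per gram, stomach as % injected dose per organ. Mean (s.d.) of 3–5 animals per time point.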
row,SMILES,Drug uptake
1,CNc1ccc(-c2nc(-c3ccc([125I])cc3)no2)cc1,3.02 % ID/g

# Tested on: Pancreas
# Test: Biodistribution in ddY mouse pancreas at 0.5 uCi, iv after 60 mins
# Type: ADME, organism-based
# Settings: in vivo, 1 h
# Outline: as §1
row,SMILES,Drug uptake
1,CNc1ccc(-c2nc(-c3ccc([125I])cc3)no2)cc1,1.88 % ID/g

# Tested on: Stomach
# Test: Biodistribution in ddY mouse stomach at 0.5 uCi, iv after 30 mins
# Type: ADME, organism-based
# Settings: in vivo, 0.5 h
# Outline: as §1
row,SMILES,Drug uptake
1,CNc1ccc(-c2nc(-c3ccc([125I])cc3)no2)cc1,4.89 % ID/organ

# Tested on: Liver
# Test: Biodistribution in ddY mouse liver at 0.5 uCi, iv after 10 mins
# Type: ADME, organism-based
# Settings: in vivo
# Outline: as §1
row,SMILES,Drug uptake
1,CNc1ccc(-c2nc(-c3ccc([125I])cc3)no2)cc1,12.37 % ID/g

# Tested on: Kidney
# Test: Biodistribution in ddY mouse kidney at 0.5 uCi, iv after 30 mins
# Type: ADME, organism-based
# Settings: in vivo, 0.5 h
# Outline: as §1
row,SMILES,Drug uptake
1,CNc1ccc(-c2nc(-c3ccc([125I])cc3)no2)cc1,3.39 % ID/g

# Tested on: Pancreas
# Test: Biodistribution in ddY mouse pancreas at 0.5 uCi, iv after 10 mins
# Type: ADME, organism-based
# Settings: in vivo
# Outline: as §1
row,SMILES,Drug uptake
1,CNc1ccc(-c2nc(-c3ccc([125I])cc3)no2)cc1,3.91 % ID/g

# Tested on: Intestine
# Test: Biodistribution in ddY mouse intestine at 0.5 uCi, iv after 30 mins
# Type: ADME, organism-based
# Settings: in vivo, 0.5 h
# Outline: as §1
row,SMILES,Drug uptake
1,CNc1ccc(-c2nc(-c3ccc([125I])cc3)no2)cc1,5.67 % ID/g

# Tested on: Blood
# Test: Biodistribution in ddY mouse blood at 0.5 uCi, iv after 10 mins
# Type: ADME, organism-based
# Settings: in vivo
# Outline: as §1
row,SMILES,Drug uptake
1,CNc1ccc(-c2nc(-c3ccc([125I])cc3)no2)cc1,1.84 % ID/g

# Tested on: Brain
# Test: Biodistribution in ddY mouse brain at 0.5 uCi, iv after 60 mins
# Type: ADME, organism-based
# Settings: in vivo, 1 h
# Outline: as §1
row,SMILES,Drug uptake
1,CNc1ccc(-c2nc(-c3ccc([125I])cc3)no2)cc1,2.7 % ID/g

# Tested on: Spleen
# Test: Biodistribution in ddY mouse spleen at 0.5 uCi, iv after 60 mins
# Type: ADME, organism-based
# Settings: in vivo, 1 h
# Outline: as §1
row,SMILES,Drug uptake
1,CNc1ccc(-c2nc(-c3ccc([125I])cc3)no2)cc1,2.14 % ID/g

# Tested on: Spleen
# Test: Biodistribution in ddY mouse spleen at 0.5 uCi, iv after 30 mins
# Type: ADME, organism-based
# Settings: in vivo, 0.5 h
# Outline: as §1
row,SMILES,Drug uptake
1,CNc1ccc(-c2nc(-c3ccc([125I])cc3)no2)cc1,2.84 % ID/g

# Tested on: Kidney
# Test: Biodistribution in ddY mouse kidney at 0.5 uCi, iv after 2 mins
# Type: ADME, organism-based
# Settings: in vivo
# Outline: as §1
row,SMILES,Drug uptake
1,CNc1ccc(-c2nc(-c3ccc([125I])cc3)no2)cc1,9.53 % ID/g

# Tested on: Liver
# Test: Biodistribution in ddY mouse liver at 0.5 uCi, iv after 2 mins
# Type: ADME, organism-based
# Settings: in vivo
# Outline: as §1
row,SMILES,Drug uptake
1,CNc1ccc(-c2nc(-c3ccc([125I])cc3)no2)cc1,14.62 % ID/g

# Tested on: Stomach
# Test: Biodistribution in ddY mouse stomach at 0.5 uCi, iv after 60 mins
# Type: ADME, organism-based
# Settings: in vivo, 1 h
# Outline: as §1
row,SMILES,Drug uptake
1,CNc1ccc(-c2nc(-c3ccc([125I])cc3)no2)cc1,7.38 % ID/organ

# Tested on: Heart
# Test: Biodistribution in ddY mouse heart at 0.5 uCi, iv after 30 mins
# Type: ADME, organism-based
# Settings: in vivo, 0.5 h
# Outline: as §1
row,SMILES,Drug uptake
1,CNc1ccc(-c2nc(-c3ccc([125I])cc3)no2)cc1,1.68 % ID/g

# Tested on: Spleen
# Test: Biodistribution in ddY mouse spleen at 0.5 uCi, iv after 2 mins
# Type: ADME, organism-based
# Settings: in vivo
# Outline: as §1
row,SMILES,Drug uptake
1,CNc1ccc(-c2nc(-c3ccc([125I])cc3)no2)cc1,4.58 % ID/g

# Tested on: Liver
# Test: Biodistribution in ddY mouse liver at 0.5 uCi, iv after 30 mins
# Type: ADME, organism-based
# Settings: in vivo, 0.5 h
# Outline: as §1
row,SMILES,Drug uptake
1,CNc1ccc(-c2nc(-c3ccc([125I])cc3)no2)cc1,8.53 % ID/g

# Tested on: Stomach
# Test: Biodistribution in ddY mouse stomach at 0.5 uCi, iv after 10 mins
# Type: ADME, organism-based
# Settings: in vivo
# Outline: as §1
row,SMILES,Drug uptake
1,CNc1ccc(-c2nc(-c3ccc([125I])cc3)no2)cc1,2.32 % ID/organ

# Tested on: Blood
# Test: Biodistribution in ddY mouse blood at 0.5 uCi, iv after 30 mins
# Type: ADME, organism-based
# Settings: in vivo, 0.5 h
# Outline: as §1
row,SMILES,Drug uptake
1,CNc1ccc(-c2nc(-c3ccc([125I])cc3)no2)cc1,1.52 % ID/g

# Tested on: Pancreas
# Test: Biodistribution in ddY mouse pancreas at 0.5 uCi, iv after 30 mins
# Type: ADME, organism-based
# Settings: in vivo, 0.5 h
# Outline: as §1
row,SMILES,Drug uptake
1,CNc1ccc(-c2nc(-c3ccc([125I])cc3)no2)cc1,3.06 % ID/g

# Tested on: Blood
# Test: Biodistribution in ddY mouse blood at 0.5 uCi, iv after 2 mins
# Type: ADME, organism-based
# Settings: in vivo
# Outline: as §1
row,SMILES,Drug uptake
1,CNc1ccc(-c2nc(-c3ccc([125I])cc3)no2)cc1,3.54 % ID/g

# Tested on: Intestine
# Test: Biodistribution in ddY mouse intestine at 0.5 uCi, iv after 60 mins
# Type: ADME, organism-based
# Settings: in vivo, 1 h
# Outline: as §1
row,SMILES,Drug uptake
1,CNc1ccc(-c2nc(-c3ccc([125I])cc3)no2)cc1,8.46 % ID/g

# Tested on: Brain
# Test: Biodistribution in ddY mouse brain at 0.5 uCi, iv after 30 mins
# Type: ADME, organism-based
# Settings: in vivo, 0.5 h
# Outline: as §1
row,SMILES,Drug uptake
1,CNc1ccc(-c2nc(-c3ccc([125I])cc3)no2)cc1,2.56 % ID/g

# Tested on: Heart
# Test: Biodistribution in ddY mouse heart at 0.5 uCi, iv after 10 mins
# Type: ADME, organism-based
# Settings: in vivo
# Outline: as §1
row,SMILES,Drug uptake
1,CNc1ccc(-c2nc(-c3ccc([125I])cc3)no2)cc1,3.05 % ID/g

# Tested on: Liver
# Test: Biodistribution in ddY mouse liver at 0.5 uCi, iv after 60 mins
# Type: ADME, organism-based
# Settings: in vivo, 1 h
# Outline: as §1
row,SMILES,Drug uptake
1,CNc1ccc(-c2nc(-c3ccc([125I])cc3)no2)cc1,7.3 % ID/g

# Tested on: Pancreas
# Test: Biodistribution in ddY mouse pancreas at 0.5 uCi, iv after 2 mins
# Type: ADME, organism-based
# Settings: in vivo
# Outline: as §1
row,SMILES,Drug uptake
1,CNc1ccc(-c2nc(-c3ccc([125I])cc3)no2)cc1,3.34 % ID/g

# Tested on: Heart
# Test: Biodistribution in ddY mouse heart at 0.5 uCi, iv after 2 mins
# Type: ADME, organism-based
# Settings: in vivo
# Outline: as §1
row,SMILES,Drug uptake
1,CNc1ccc(-c2nc(-c3ccc([125I])cc3)no2)cc1,9.51 % ID/g

# Tested on: Intestine
# Test: Biodistribution in ddY mouse intestine at 0.5 uCi, iv after 2 mins
# Type: ADME, organism-based
# Settings: in vivo
# Outline: as §1
row,SMILES,Drug uptake
1,CNc1ccc(-c2nc(-c3ccc([125I])cc3)no2)cc1,1.36 % ID/g

# Tested on: Blood
# Test: Biodistribution in ddY mouse blood at 0.5 uCi, iv after 60 mins
# Type: ADME, organism-based
# Settings: in vivo, 1 h
# Outline: as §1
row,SMILES,Drug uptake
1,CNc1ccc(-c2nc(-c3ccc([125I])cc3)no2)cc1,1.54 % ID/g

# Tested on: Heart
# Test: Biodistribution in ddY mouse heart at 0.5 uCi, iv after 60 mins
# Type: ADME, organism-based
# Settings: in vivo, 1 h
# Outline: as §1
row,SMILES,Drug uptake
1,CNc1ccc(-c2nc(-c3ccc([125I])cc3)no2)cc1,1.27 % ID/g

# Tested on: Stomach
# Test: Biodistribution in ddY mouse stomach at 0.5 uCi, iv after 2 mins
# Type: ADME, organism-based
# Settings: in vivo
# Outline: as §1
row,SMILES,Drug uptake
1,CNc1ccc(-c2nc(-c3ccc([125I])cc3)no2)cc1,1.08 % ID/organ

# Tested on: Brain
# Test: Biodistribution in ddY mouse brain at 0.5 uCi, iv after 10 mins
# Type: ADME, organism-based
# Settings: in vivo
# Outline: as §1
row,SMILES,Drug uptake
1,CNc1ccc(-c2nc(-c3ccc([125I])cc3)no2)cc1,1.98 % ID/g

# Tested on: Kidney
# Test: Biodistribution in ddY mouse kidney at 0.5 uCi, iv after 10 mins
# Type: ADME, organism-based
# Settings: in vivo
# Outline: as §1
row,SMILES,Drug uptake
1,CNc1ccc(-c2nc(-c3ccc([125I])cc3)no2)cc1,5.3 % ID/g

# Tested on: Spleen
# Test: Biodistribution in ddY mouse spleen at 0.5 uCi, iv after 10 mins
# Type: ADME, organism-based
# Settings: in vivo
# Outline: as §1
row,SMILES,Drug uptake
1,CNc1ccc(-c2nc(-c3ccc([125I])cc3)no2)cc1,4.7 % ID/g

# Tested on: Intestine
# Test: Biodistribution in ddY mouse intestine at 0.5 uCi, iv after 10 mins
# Type: ADME, organism-based
# Settings: in vivo
# Outline: as §1
row,SMILES,Drug uptake
1,CNc1ccc(-c2nc(-c3ccc([125I])cc3)no2)cc1,2.83 % ID/g

# Tested on: Brain
# Test: Biodistribution in ddY mouse brain at 0.5 uCi, iv after 2 mins
# Type: ADME, organism-based
# Settings: in vivo
# Outline: as §1
row,SMILES,Drug uptake
1,CNc1ccc(-c2nc(-c3ccc([125I])cc3)no2)cc1,1.44 % ID/g
